Experimental data reported in ChEMBL document CHEMBL1152648, “Synthesis and biological evaluation of epothilone A dimeric compounds” (Bioorg Med Chem, 2009).
pIC50: −log10 of the molar value. Values after ≈ are worked out from the molar mass of the structure shown.

Experiments:
[1] = Antiangiogenic activity in BAEC assessed as inhibition cell migration after 24 hrs by […] migration assay; format: functional; settings: Bos taurus
Summary of the method: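 BAE monolayers grown to confluence, wounded with pipette tips to give one acellular 1 mm-wide lane per well, washed, then given complete medium with or without test compounds. Same wounded areas photographed at 0, 7 and 24 h under microscope.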

[2] = Cytotoxicity against mouse betaD10 cells after 96 hrs by MTS assay; format: functional, cell-based
Summary of the method: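 βD10 lung tumor cells from c-myc/c-raf double transgenic mice seeded at 10^3 cells/well and left to attach 24 h. Compounds added in medium at various concentrations for 24 or 96 h. MTS/PES reagent then 1 h at 37 °C, absorbance at 490 nm. Quintuplicates, expressed as % of control.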

[3] = Cytotoxicity against BAEC; settings: Bos taurus
Summary of the method: (§1)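 Cells (3 × 10^3 BAE or 2 × 10^3 HT1080) in their growth media with serial compound dilutions, 3 days, 37 °C, 5% CO2. MTT added for 4 h, formazan dissolved in 0.04 N HCl–2-propanol, read at 550 nm. Triplicate determinations. IC50 is the concentration giving 50% cell survival. Means ± SD of three independent experiments.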

[4] = Antiangiogenic activity in BAEC assessed as inhibition of tube formation after 7 hrs by cell differentiation assay; format: functional; settings: Bos taurus
Summary of the method: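 BAE cells (5 × 10^4) in DMEM plated on polymerized Matrigel (about 10.5 mg/mL), compounds added at different amounts, 37 °C, 5% CO2, 7 h. Cord/tube formation photographed at 200×. Each concentration tested in duplicate, scored by two observers.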

[5] = tested on: MCF7; experiment: Cytotoxicity against human MCF7 cells after 72 hrs by methylene blue assay; format: functional, cell-based; settings: MCF7, 72 h
Summary of the method: (§2)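 Cells exposed to compounds for 72 h, then fixed. Protein content quantified by methylene blue staining. IC50 is 50% inhibition of control growth. Means ± SD of three independent experiments.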

[6] = target: T1, Tubulin (Sus scrofa) (UniProt P02554+P02550); experiment: Induction of pig brain tubulin polymerization at 5 uM
[7] = tested on: A549; experiment: Cytotoxicity against human A549 cells after 72 hrs by methylene blue assay; format: functional, cell-based; settings: A549, 72 h; summary of the method: as §2
[8] = tested on: HT-1080; experiment: Cytotoxicity against human HT1080 cells after 3 days by MTT assay; format: functional, cell-based; settings: HT-1080, 72 h; summary of the method: as §1
[9] = target: T1, Tubulin (Sus scrofa); experiment: Induction of pig brain tubulin polymerization at 10 uM

T1 sequence (P02550 whole entry, looked up): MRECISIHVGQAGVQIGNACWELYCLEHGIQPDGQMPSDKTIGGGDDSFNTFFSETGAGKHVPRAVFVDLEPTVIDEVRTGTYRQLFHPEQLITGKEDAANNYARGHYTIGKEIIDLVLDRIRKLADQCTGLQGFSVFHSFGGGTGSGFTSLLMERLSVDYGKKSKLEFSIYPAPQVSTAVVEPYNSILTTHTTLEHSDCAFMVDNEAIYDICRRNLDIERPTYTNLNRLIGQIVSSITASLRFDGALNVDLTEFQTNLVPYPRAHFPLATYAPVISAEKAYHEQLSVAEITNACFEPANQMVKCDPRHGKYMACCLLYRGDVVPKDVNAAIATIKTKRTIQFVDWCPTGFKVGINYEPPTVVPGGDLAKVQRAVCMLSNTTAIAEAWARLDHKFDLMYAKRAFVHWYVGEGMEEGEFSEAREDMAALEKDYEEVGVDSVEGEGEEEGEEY
T1 sequence (P02554 whole entry, looked up): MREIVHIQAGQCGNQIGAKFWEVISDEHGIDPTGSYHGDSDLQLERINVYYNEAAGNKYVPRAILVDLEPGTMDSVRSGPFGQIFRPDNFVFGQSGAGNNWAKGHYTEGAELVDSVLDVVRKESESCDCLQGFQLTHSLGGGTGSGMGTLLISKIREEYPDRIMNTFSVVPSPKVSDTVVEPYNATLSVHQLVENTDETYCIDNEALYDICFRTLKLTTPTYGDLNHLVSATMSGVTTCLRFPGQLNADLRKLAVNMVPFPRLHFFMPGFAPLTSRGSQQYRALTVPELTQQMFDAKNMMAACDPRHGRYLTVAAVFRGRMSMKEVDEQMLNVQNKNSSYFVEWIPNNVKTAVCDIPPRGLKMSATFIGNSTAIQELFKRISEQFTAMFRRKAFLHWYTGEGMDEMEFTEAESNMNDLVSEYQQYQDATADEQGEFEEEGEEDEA

**Q.** With `C/C(=C\c1csc(C)n1)[C@@H]1C[C@@H]2O[C@@H]2CCC[C@H](C)[C@H](OC(=O)CSSCC(=O)O[C@H]2[C@@H](C)CCC[C@H]3O[C@H]3C[C@@H](/C(C)=C/c3csc(C)n3)OC(=O)C[C@H](O)C(C)(C)C(=O)[C@@H]2C)[C@@H](C)C(=O)C(C)(C)[C@@H](O)CC(=O)O1` as the compound, how does the MIC [1] read?
**A.** 0.05 µM (≈ 0.0567 µg/mL)

**Q.** What about the pIC50 [2] of the same compound?
**A.** 6.00

**Q.** And the pIC50 [3]?
**A.** 7.54

**Q.** And the MIC [4]?
**A.** 0.1 µM (≈ 0.113 µg/mL)

**Q.** And the pIC50 [5]?
**A.** 6.45

**Q.** And the % tubulin polymerization [6]?
**A.** 0.3%

**Q.** And the pIC50 [7]?
**A.** 6.50

**Q.** What about the pIC50 [8] of the same compound?
**A.** 6.54

**Q.** What about the % tubulin polymerization [9] of the same compound?
**A.** 1%

**Q.** What does the source list for `C/C(=C\c1csc(C)n1)[C@@H]1C[C@@H]2O[C@@H]2CCC[C@H](C)[C@H](OC(=O)CCCCCCC(=O)O[C@H]2[C@@H](C)CCC[C@H]3O[C@H]3C[C@@H](/C(C)=C/c3csc(C)n3)OC(=O)C[C@H](O)C(C)(C)C(=O)[C@@H]2C)[C@@H](C)C(=O)C(C)(C)[C@@H](O)CC(=O)O1`?
**A.** MIC [1]: 0.1 µM (≈ 0.113 µg/mL); pIC50 [2]: 5.60; pIC50 [3]: 7.70; MIC [4]: 0.1 µM (≈ 0.113 µg/mL); pIC50 [5]: 6.49; % tubulin polymerization [6]: 0.7%; pIC50 [7]: 6.50; pIC50 [8]: 7.77; % tubulin polymerization [9]: 0.3%

**Q.** With `C/C(=C\c1csc(C)n1)[C@@H]1C[C@@H]2O[C@@H]2CCC[C@H](C)[C@H](O)[C@@H](C)C(=O)C(C)(C)[C@@H](O)CC(=O)O1` [EPOTHILONE A] as the compound, how does the MIC [1] read?
**A.** 0.005 µM (≈ 0.00247 µg/mL)

**Q.** What about the pIC50 [2] of the same compound?
**A.** 7.15

**Q.** And the pIC50 [3]?
**A.** 9.15

**Q.** What about the MIC [4] of the same compound?
**A.** 0.005 µM (≈ 0.00247 µg/mL)

**Q.** And the pIC50 [5]?
**A.** 8.60

**Q.** What about the % tubulin polymerization [6] of the same compound?
**A.** 92.2%

**Q.** And the pIC50 [7]?
**A.** 8.59

**Q.** What about the pIC50 [8] of the same compound?
**A.** 8.89

**Q.** What about the % tubulin polymerization [9] of the same compound?
**A.** 99.8%

**Q.** Which results are given for `C/C(=C\c1csc(C)n1)[C@@H]1C[C@@H]2O[C@@H]2CCC[C@H](C)[C@H](OC(=O)CCCSSCCCC(=O)O[C@H]2[C@@H](C)CCC[C@H]3O[C@H]3C[C@@H](/C(C)=C/c3csc(C)n3)OC(=O)C[C@H](O)C(C)(C)C(=O)[C@@H]2C)[C@@H](C)C(=O)C(C)(C)[C@@H](O)CC(=O)O1`?
**A.** MIC [1]: 0.1 µM (≈ 0.119 µg/mL); pIC50 [2]: 5.70; pIC50 [3]: 6.88; MIC [4]: 0.1 µM (≈ 0.119 µg/mL); pIC50 [5]: 6.36; % tubulin polymerization [6]: 0.5%; pIC50 [7]: 6.42; pIC50 [8]: 7.15; % tubulin polymerization [9]: 0.2%

**Q.** Which results are given for `C/C(=C\c1csc(C)n1)[C@@H]1C[C@@H]2O[C@@H]2CCC[C@H](C)[C@H](OC(=O)CCSSCCC(=O)O[C@H]2[C@@H](C)CCC[C@H]3O[C@H]3C[C@@H](/C(C)=C/c3csc(C)n3)OC(=O)C[C@H](O)C(C)(C)C(=O)[C@@H]2C)[C@@H](C)C(=O)C(C)(C)[C@@H](O)CC(=O)O1`?
**A.** MIC [1]: 0.1 µM (≈ 0.116 µg/mL); pIC50 [2]: 8.48; pIC50 [3]: 6.95; MIC [4]: 0.05 µM (≈ 0.0581 µg/mL); pIC50 [5]: 6.42; % tubulin polymerization [6]: 0%; pIC50 [7]: 6.44; pIC50 [8]: 7.37; % tubulin polymerization [9]: 0.2%

**Q.** With `C/C(=C\c1csc(C)n1)[C@@H]1C[C@@H]2O[C@@H]2CCC[C@H](C)[C@H](OC(=O)CCCCC(=O)O[C@H]2[C@@H](C)CCC[C@H]3O[C@H]3C[C@@H](/C(C)=C/c3csc(C)n3)OC(=O)C[C@H](O)C(C)(C)C(=O)[C@@H]2C)[C@@H](C)C(=O)C(C)(C)[C@@H](O)CC(=O)O1` as the compound, how does the MIC [1] read?
**A.** 0.1 µM (≈ 0.11 µg/mL)

**Q.** What about the pIC50 [2] of the same compound?
**A.** 4.15

**Q.** What about the pIC50 [3] of the same compound?
**A.** 7.40

**Q.** And the MIC [4]?
**A.** 0.1 µM (≈ 0.11 µg/mL)

**Q.** What about the pIC50 [5] of the same compound?
**A.** 6.39

**Q.** And the % tubulin polymerization [6]?
**A.** 0.2%

**Q.** What about the pIC50 [7] of the same compound?
**A.** 6.39

**Q.** And the pIC50 [8]?
**A.** 7.16

**Q.** And the % tubulin polymerization [9]?
**A.** 0.7%

**Q.** What does the source list for `C/C(=C\c1csc(C)n1)[C@@H]1C[C@@H]2O[C@@H]2CCC[C@H](C)[C@H](OC(=O)CCCCCCCCC(=O)O[C@H]2[C@@H](C)CCC[C@H]3O[C@H]3C[C@@H](/C(C)=C/c3csc(C)n3)OC(=O)C[C@H](O)C(C)(C)C(=O)[C@@H]2C)[C@@H](C)C(=O)C(C)(C)[C@@H](O)CC(=O)O1`?
**A.** MIC [1]: 0.1 µM (≈ 0.115 µg/mL); pIC50 [2]: 5.30; pIC50 [3]: 7.41; MIC [4]: 0.05 µM (≈ 0.0577 µg/mL); pIC50 [5]: 5.99; % tubulin polymerization [6]: 0.1%; pIC50 [7]: 6.02; pIC50 [8]: 7.89; % tubulin polymerization [9]: 0.6%
